ChEMBL document CHEMBL3751814, “6-Methylpurine derived sugar modified nucleosides: Synthesis and in vivo antitumor activity in D54 tumor expressing M64V-Escherichia coli purine nucleoside phosphorylase” (Eur J Med Chem, 2016)
Active and inactive are the calls of the source. The calls are words filed in the database; no cut-off is given here.

How the values were obtained:
[1] = target: T1, Purine nucleoside phosphorylase (Homo sapiens, UniProt P00491); assay: Prodrug activation assessed as recombinant human PNP-mediated compound cleavage at 100 uM by reverse phase HPLC analysis
T1 sequence (P00491 whole entry): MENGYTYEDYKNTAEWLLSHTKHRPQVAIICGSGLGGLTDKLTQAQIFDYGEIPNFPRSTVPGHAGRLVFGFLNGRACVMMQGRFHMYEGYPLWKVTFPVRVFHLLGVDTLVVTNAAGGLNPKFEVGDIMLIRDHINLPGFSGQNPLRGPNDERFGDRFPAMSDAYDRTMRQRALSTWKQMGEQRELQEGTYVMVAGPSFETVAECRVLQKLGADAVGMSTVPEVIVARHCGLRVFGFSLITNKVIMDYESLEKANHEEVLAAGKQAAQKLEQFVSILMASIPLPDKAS
Method in brief: (§1)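 Cleavage assay: 100 µM substrate in 50 mM potassium phosphate pH 7.4, with enzyme amount adjusted for a linear rate, at 25°C; aliquots at 0, 0.25, 0.5, 1, 2 h, stopped by boiling, filtered. Reverse-phase C-18 HPLC, 50 mM ammonium dihydrogen phosphate pH 4.5 with 1.25–5% acetonitrile, 254 nm detection. Specific activity = nmol product/mg protein/time. Detection limit 1 nmol/mg/hr; mean of at least two experiments.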

[2] = Prodrug activation assessed as recombinant Escherichia coli PNP-mediated compound cleavage at 100 uM by reverse phase HPLC analysis
Method in brief: as §1, with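 “filtered.” for “filtered. Reverse-phase C-18 HPLC, 50 mM ammonium dihydrogen phosphate pH 4.5 with 1.25–5% acetonitrile, 254 nm detection.”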

[3] = Prodrug activation assessed as recombinant Trichomonas vaginalis PNP-mediated compound cleavage at 100 uM by reverse phase HPLC analysis; method in brief: as §1
[4] = target: Purine nucleoside phosphorylase (Sulfolobus solfataricus (strain ATCC 35092 / DSM 1617 / JCM 11322 /P2), UniProt P50389); assay: Prodrug activation assessed as recombinant Sulfolobus solfataricus MTAP-mediated compound cleavage at 100 uM by reverse phase HPLC analysis; conditions: saccharolobus solfataricus; method in brief: as §1
[5] = Prodrug activation assessed as Francisella tularensis PNP-mediated compound cleavage at 100 uM by reverse phase HPLC analysis
Method in brief: (§2)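 Reactions held 50 mM potassium phosphate (pH 7.4) and 100 µM substrate at 25°C. Enzyme was titrated to keep cleavage linear: native F. tularensis PNP from crude extract or recombinant E. coli SAH/MTA hydrolase. Samples were taken at 0–2 h and stopped by boiling. Base and nucleoside were resolved by C18 reverse-phase HPLC at 254 nm. Activity is nmol/mg protein/hr, the average of at least two experiments; detection limit is 1 nmol/mg/hr.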

[6] = system: D54MG; assay: Antitumor activity against human D54MG cells expressing Escherichia coli PNP M64V mutant xenografted in nude mouse assessed as inhibition of tumor growth at 10 and 20 mg/kg, administered via peritoneal cavity 5 times a day (every 2 hrs) for 3 consecutive days measured on day 17 to 19 after tumor implantation; format: functional, organism-based
Method in brief: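 Xenograft: parental and M64V-PNP-transduced D54MG human glioma cells mixed so 10% express M64V; 2 x 10⁷ total cells injected sc into flanks of nu/nu nude mice. At ~300 mg tumors (day 17), ip dosing 5 times daily (every 2 h) for 3 consecutive days at 5, 10 or 20 mg/kg; 6 mice/group. Tumors measured with calipers twice weekly; weight = length x width²/2; mean and SEM.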

[7] = Terminal half life of compound in mouse at 100 mg/kg, ip by reverse phase HPLC analysis; format: ADME, organism-based; conditions: in vivo, read-out: beta t1/2
[8] = target: T2, S-methyl-5'-thioadenosine phosphorylase (Homo sapiens, UniProt Q13126); assay: Prodrug activation assessed as recombinant human MTAP-mediated compound cleavage at 100 uM by reverse phase HPLC analysis; method in brief: as §1
T2 sequence (Q13126 whole entry): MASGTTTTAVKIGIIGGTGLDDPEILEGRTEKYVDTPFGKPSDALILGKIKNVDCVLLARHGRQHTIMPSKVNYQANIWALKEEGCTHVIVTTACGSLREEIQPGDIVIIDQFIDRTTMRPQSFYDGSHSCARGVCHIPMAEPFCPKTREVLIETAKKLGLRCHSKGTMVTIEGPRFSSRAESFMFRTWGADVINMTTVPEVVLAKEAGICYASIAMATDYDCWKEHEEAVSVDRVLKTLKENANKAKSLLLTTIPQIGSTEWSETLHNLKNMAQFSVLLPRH

[9] = Prodrug activation assessed as recombinant Escherichia coli PNP M64V mutant-mediated compound cleavage at 100 uM by reverse phase HPLC analysis
[10] = target: 5'-methylthioadenosine/S-adenosylhomocysteine nucleosidase (Escherichia coli O157:H7, UniProt P0AF14); assay: Prodrug activation assessed as recombinant Escherichia coli SAH/MTA hydrolase-mediated compound cleavage at 100 uM by reverse phase HPLC analysis; method in brief: as §2
[11] = Prodrug activation in human D54MG cells expressing Escherichia coli PNP M64V mutant xenografted in nude mouse assessed as Escherichia coli PNP M64V mutant-mediated compound cleavage per mg of tumor tissue at 5-20 mg/kg administered via peritoneal cavity 5 times a day (every 2 hrs) for 3 consecutive days measured on day 17; format: organism-based; conditions: in vivo, ip
Method in brief: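 Tumor extracts were taken from mice bearing D54 xenografts with 10% M64V-PNP-expressing cells, removed at start of treatment (day 17). Cleavage of the prodrug substrate was reported as nmoles cleaved/mg-hr; N = 3.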

[12] = Antitumor activity against human D54MG cells expressing Escherichia coli PNP M64V mutant xenografted in mouse assessed as time for tumor growth delay at maximum tolerated dose; format: functional
Method in brief: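 Subcutaneous flank xenografts in nude mice (nu/nu) used a 90/10 mix of parental and M64V PNP-transduced D54MG glioma cells (2 x 10⁷ total cells). Starting on day 17, when tumors were about 300 mg, mice received ip doses of 5, 10 or 20 mg/kg five times daily (every 2 h) for 3 days, with 6 mice per group. Calipers were read twice weekly and weight was taken as length x width²/2.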

[13] = Terminal half life of compound in mouse plasma at 67 mg/kg, ip by reverse phase HPLC analysis; format: ADME, organism-based; conditions: read-out: beta t1/2
[14] = Prodrug activation in human D54MG cells expressing Escherichia coli PNP xenografted in nude mouse assessed as Escherichia coli PNP-mediated compound cleavage per mg of tumor tissue; conditions: in vivo
[15] = Antitumor activity against human D54MG cells expressing Escherichia coli PNP xenografted in mouse assessed as time for tumor growth delay at 67 mg/kg; format: functional
[16] = Antitumor activity against human D54MG cells expressing Escherichia coli PNP xenografted in nude mouse assessed as time for tumor growth delay at 33 mg/kg; format: functional

Chain of 5'-methylthioadenosine/S-adenosylhomocysteine nucleosidase (P0AF14 whole entry): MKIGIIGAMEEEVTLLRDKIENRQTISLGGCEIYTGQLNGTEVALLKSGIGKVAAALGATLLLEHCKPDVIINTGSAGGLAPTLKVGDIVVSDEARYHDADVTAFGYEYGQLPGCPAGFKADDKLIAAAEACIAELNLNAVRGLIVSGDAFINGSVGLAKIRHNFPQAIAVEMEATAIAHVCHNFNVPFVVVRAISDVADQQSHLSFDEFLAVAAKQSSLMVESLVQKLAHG
Chain of Purine nucleoside phosphorylase (Sulfolobus solfataricus (strain ATCC 35092 / DSM 1617 / JCM 11322 /P2), UniProt P50389) (P50389 whole entry): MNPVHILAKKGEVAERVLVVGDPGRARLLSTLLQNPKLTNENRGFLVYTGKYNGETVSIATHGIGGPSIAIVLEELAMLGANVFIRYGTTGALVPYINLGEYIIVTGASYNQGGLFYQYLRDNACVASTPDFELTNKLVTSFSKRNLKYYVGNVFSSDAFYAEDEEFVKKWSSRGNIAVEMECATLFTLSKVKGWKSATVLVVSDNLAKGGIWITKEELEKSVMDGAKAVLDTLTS

Work on `OC[C@H]1O[C@@H](n2cnc3c(O)ncnc32)[C@H](O)[C@@H]1O` [INOSINE] yielded a Drug metabolism [1] of 391000 nmol/mg/h, a Drug metabolism [2] of 342000 nmol/mg/h and a Drug metabolism [3] of 154000 nmol/mg/h. It also gave a Drug metabolism [4] of 84000 nmol/mg/h and a Drug metabolism [5] of 2000 nmol/mg/h.
With `Cc1ncnc2c1ncn2[C@@H]1O[C@H]([C@H](C)O)[C@@H](O)[C@H]1O` the inhibition [6] was “Active”, the half-life [7] was 21 min and the Drug metabolism [1] was under 1 nmol/mg/h. The Drug metabolism [8] was 4 nmol/mg/h, the Drug metabolism [2] was 915 nmol/mg/h and the Drug metabolism [9] was 86000 nmol/mg/h. For the same compound, the Drug metabolism [3] was 8400 nmol/mg/h, the Drug metabolism [4] was 1500 nmol/mg/h and the Drug metabolism [10] was 51 nmol/mg/h. It also gave a Drug metabolism [5] of 100 nmol/mg/h, a Drug metabolism [11] of 365 nmol/mg/h and a Time [12] of over 32 days.
In the case of `Cc1ncnc2c1ncn2[C@@H]1O[C@H](CO)[C@@H](O)[C@H]1O`, the Drug metabolism [1] is reported as 12 nmol/mg/h, the Drug metabolism [2] is reported as 96000 nmol/mg/h and the Drug metabolism [9] is reported as 176000 nmol/mg/h. For the same compound, the Drug metabolism [3] was 155000 nmol/mg/h, the Drug metabolism [4] was 4000 nmol/mg/h and the Drug metabolism [10] was 290 nmol/mg/h. The Drug metabolism [5] was 4800 nmol/mg/h.
With `Cc1ncnc2c1ncn2[C@@H]1O[C@@H](CO)[C@@H](O)[C@H]1O` the Drug metabolism [8] was under 1 nmol/mg/h, the Drug metabolism [2] was 218 nmol/mg/h and the Drug metabolism [9] was 10000 nmol/mg/h. For the same compound, the Drug metabolism [3] was 10000 nmol/mg/h, the Drug metabolism [4] was 1400 nmol/mg/h and the Drug metabolism [10] was 36 nmol/mg/h. For the same compound, the Drug metabolism [5] was 180 nmol/mg/h.
`Cc1ncnc2c1ncn2[C@H]1C[C@H](O)[C@@H](CO)O1` showed a half-life [13] of 14 min, a Drug metabolism [1] of 35 nmol/mg/h and a Drug metabolism [8] of under 1 nmol/mg/h. It also gave a Drug metabolism [2] of 528000 nmol/mg/h, a Drug metabolism [9] of 593000 nmol/mg/h and a Drug metabolism [3] of 484000 nmol/mg/h. The Drug metabolism [4] was 12000 nmol/mg/h, the Drug metabolism [10] was 30 nmol/mg/h and the Drug metabolism [5] was 3900 nmol/mg/h. The Drug metabolism [14] was 40 nmol/mg/h, the Time [15] was 22 days and the Time [16] was 22 days.
Compound `Nc1ncnc2c1ncn2[C@@H]1O[C@H](CO)[C@@H](O)[C@H]1O` [ADENOSINE] has a Drug metabolism [8] of 596 nmol/mg/h, a Drug metabolism [3] of 501000 nmol/mg/h and a Drug metabolism [4] of 57000 nmol/mg/h. For the same compound, the Drug metabolism [10] was 2100 nmol/mg/h and the Drug metabolism [5] was 2100 nmol/mg/h.
